Calls of active or inactive are those of the source. The calls are words filed in the database; no cut-off is given here.
Legend:
[1] = Stability in human serum assessed as compound degradation measured at 2 mg/ml after 24 hrs at 37C by RP-HPLC analysis; assay type: ADME, cell-free
Method in brief: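 Peptide at 2 mg/mL final in 25% (v/v) pooled human male AB serum, incubated at 37 °C for 24 h. Samples quenched with equal volume acetonitrile on ice for 20 min and centrifuged at 4 °C. Supernatant diluted to 0.1 mg/mL and run on RP-HPLC. Intact peptide estimated from peak area at 215 nm.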

[2] = In vivo stability in C57BL/6J mouse serum assessed as compound degradation measured at 5 mg/kg, iv after 15 mins by LC/MS/MS analysis; assay type: ADME, organism-based; settings: 0.25 h
Method in brief: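 Mice (C57BL/6J, 8 weeks old, 20–30 g), 4 male and 4 female per group, given one i.v. dose of 5 mg/kg. Submandibular blood drawn into EDTA tubes at 15 min, 30 min, 1, 2, 4, 8 and 24 h. Plasma protein precipitated with 9:1 acetonitrile/acetic acid on ice, centrifuged, and the supernatant analysed by LC/MS/MS.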

Mus musculus [3] = experiment: Hyperglycemic effect in C57BL/6J mouse assessed as increase in blood glucose level at 50 microg/kg, iv measured measured after 30 mins by intraperitoneal insulin tolerance test; assay type: functional, organism-based; settings: dose 50.0 µg/kg
Method in brief: (§1)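 Female C57BL/6J mice, 8 weeks old, 20–30 g, 5 per group. After a 3 h fast they received insulin 0.75 IU/kg, then a single i.v. dose of peptide (50 or 500 μg/kg) or saline. Blood glucose read by glucometer at 15, 30 and 60 min after injection.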

Mus musculus [4] = experiment: Hyperglycemic effect in C57BL/6J mouse assessed as increase in blood glucose level at 500 microg/kg, iv measured measured after 30 mins by intraperitoneal insulin tolerance test; assay type: functional, organism-based; settings: dose 500.0 µg/kg; method in brief: as §1
Mus musculus [5] = experiment: Hyperglycemic effect in C57BL/6J mouse assessed as increase in blood glucose level at 50 microg/kg, iv measured measured up to 60 mins by intraperitoneal insulin tolerance test; assay type: functional, organism-based; settings: dose 50.0 µg/kg
Method in brief: (§2)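 Wild-type 8-week-old female mice weighing 20–30 g, 7 groups of 5. Mice fasted 3 h, then given insulin (0.75 IU/kg). […] Blood glucose read with a glucometer at 15, 30 and 60 min post-injection.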

Mus musculus [6] = experiment: Hyperglycemic effect in C57BL/6J mouse assessed as increase in blood glucose level at 500 microg/kg, iv measured measured up to 60 mins by intraperitoneal insulin tolerance test; assay type: functional, organism-based; settings: dose 500.0 µg/kg; method in brief: as §2

Sequence | Drug degradation [1] [%] | Stability [2] | Activity (Mus musculus [3]) | Activity (Mus musculus [4]) | Activity (Mus musculus [5]) | Activity (Mus musculus [6])
GLUCAGON [listing 1 of 2 here] | > 85 | Unstable |  |  |  | 
GLUCAGON [listing 2 of 2 here] |  |  | Active | Active | Active | Active
